# An excerpt weighted towards active compounds, which were near 2% of everything screened.
# UCH37 inh = inhibitors of human deubiquitinating enzyme UCH37 | Q9Y5K5 | purified proteasome/UCH37, Ub-AMC cleavage fluorescence | inhibition, % (concentration not given with the values) | hit rate 0.33% among 330,000 | AID 588478;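 active means mean inhibition over replicate wells above about 20%, limit read from the data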;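 further: 0% = compound-free wells with enzyme and 100% = wells lacking proteasome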
# Target sequence (Q9Y5K5 whole entry, looked up): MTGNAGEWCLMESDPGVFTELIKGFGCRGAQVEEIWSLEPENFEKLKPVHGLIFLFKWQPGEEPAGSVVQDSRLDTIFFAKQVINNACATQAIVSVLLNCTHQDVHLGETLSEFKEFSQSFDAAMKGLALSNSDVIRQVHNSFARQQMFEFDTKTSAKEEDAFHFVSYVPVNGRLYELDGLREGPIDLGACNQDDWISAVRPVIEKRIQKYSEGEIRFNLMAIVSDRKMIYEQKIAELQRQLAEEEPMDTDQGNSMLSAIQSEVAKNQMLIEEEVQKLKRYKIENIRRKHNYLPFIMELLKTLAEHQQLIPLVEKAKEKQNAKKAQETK
#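 Assay system: Proteasome-bound UCH37. Buffer or medium: pH 7.4 Tris-HCl (50 mM) with ovalbumin, ATP-MgCl2, DTT. Incubation: 30 min preincubation with enzyme, 25 min cleavage at room temperature. Measured by: fluorescence, ex 355 nm, em 460 nm. Read-out basis: percent inhibition. Control set: wells without proteasome as full block, compound-free enzyme plus substrate as uninhibited.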
# GSTO1 inh = GSTO1 inhibition, counter-screen for RBBP9 inhibitors | AID 1974 | P78417 | hit rate 1.1% among 300,000 | recombinant GSTO1, activity-based probe fluorescence polarization | inhibition, % at 5.96 µM;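 active means inhibition above the campaign mean inhibition plus 3 SD, cut at about 35% in these data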;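 further: 0% = GSTO1-1 with DMSO and 100% = wells lacking GSTO1-1 enzyme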
# Target sequence (P78417 whole entry, looked up): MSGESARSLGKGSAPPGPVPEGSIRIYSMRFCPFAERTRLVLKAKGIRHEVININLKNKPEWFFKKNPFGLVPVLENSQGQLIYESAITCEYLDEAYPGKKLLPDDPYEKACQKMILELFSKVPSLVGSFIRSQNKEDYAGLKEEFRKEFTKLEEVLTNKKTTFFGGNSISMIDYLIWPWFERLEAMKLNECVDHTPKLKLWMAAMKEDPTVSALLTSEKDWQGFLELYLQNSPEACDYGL
# Fh CTSL1 inh = cathepsin L1 inhibition, PFM18AAP counter-screen | recombinant F. hepatica cathepsin L1, Z-Leu-Arg-MCA fluorescence | inhibition, % at 5.96 µM | hit rate 0.49% among 300,000;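 active means inhibition above the mean of all tested compounds plus 3 SD, set per screening campaign, cut at about 17% in these data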;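 further: 0% = plate median of test compound wells and 100% = 1 µM Z-Phe-Ala-diazomethylketone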
# PP5 inh = inhibitors of human protein phosphatase 5 (PP5); P53041; purified PP5c, OMFP substrate fluorescence; inhibition, % at 6.7 µM; hit rate 0.18% among 320,000; AID 1987;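 active means inhibition above the campaign's mean inhibition across all tested compounds plus 3 SD, cut at about 9.5% in these data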;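 further: 0% = DMSO only and 100% = 100 µM cantharidin control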
# PAD4 FP inh = PAD4 (human) enzyme inhibition. Q9UM07. recombinant PAD4, RCA probe fluorescence polarization. inhibition, % at 6.36 µM. hit rate 0.41% among 330,000. AID 485272;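 active means percent inhibition above a cutoff equal to the mean of all tested compounds plus 3 SD, cut at about 15% in these data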;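 further: 0% = PAD4 with RCA probe and DMSO and 100% = probe without PAD4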
# Apaf-1 inh = inhibitors of human Apaf-1 apoptosome | O14727 | reconstituted apoptosome caspase-3 activity, DEVD-Rh110 fluorescence | inhibition, % at 20 µM | hit rate 0.71% among 330,000; active means inhibition of at least 40% at 20 µM;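 further: plate controls were DMSO wells for no effect and DEVD-CHO caspase inhibitor wells for full effect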
#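 System – cell-free apoptosome with Apaf-1, procaspase-3 and caspase-9 · Buffer or medium – pH 7.5 Hepes buffer with CHAPS, BSA, DTT · Also added – cytochrome c with DEVD-Rh110 · Times – 30 min compound preincubation, 50 min activation, room temperature · Technique – Rh110 fluorescence intensity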
# PP5 inh confirm = confirmation of human PP5 phosphatase inhibitors. shares compounds with PP5 inh. Purified PP5, fluorogenic phosphatase substrate, fluorescence. inhibition, % at 6.7 µM. hit rate 22% among 460; in the data active means inhibition above about 9.5%
# PP1 inh counter = PP1 phosphatase inhibition, counter-screen for PP5 inhibitors | shares compounds with PP5 inh | AID 2355 | PP1 enzyme, fluorescent phosphatase substrate | inhibition, % at 6.7 µM | hit rate 4% among 460; in the data active means inhibition above about 16%
# Active calls of the source: *; / = no result shown; ! = repeats disagree.
SMILES,UCH37 inh,GSTO1 inh,Fh CTSL1 inh,PP5 inh,PAD4 FP inh,Apaf-1 inh,PP5 inh confirm,PP1 inh counter
CCOC(=O)C1=C(C)N(c2ccc(OCC)cc2)C(=O)/C1=C\c1ccco1,5,11,0,4,-5,12,/,/
CC(C)C[C@H](NC(=O)c1[nH]cnc1C(=O)Nc1ccccc1)C(=O)OC(C)(C)C,28*,-3,7,9.8*,-2,27,7,6
CCOC(=O)N1CCC2(CC1)NCCc1c2[nH]c2ccccc12,2,1,2,12*,-2,-7,-9,-6
C#CCOCCOCCOCCNc1nc(N2CCN(C(=O)Cn3cc(CCCN=C(N)N)nn3)CC2)nc(N2CCN(C(=O)[C@H]([C@@H](C)CC)n3cc(CCCCN)nn3)CC2)n1,0,0,-2,1,3,8,/,/
Cc1ccc2[nH]c3nc(NN=Cc4cccc(O)c4)nnc3c2c1,8,/,/,/,/,/,/,/
COc1ccc(C2C=C(c3ccc(F)cc3)NC(=S)N2)cc1OC (configuration not stated),-3,6,2,0,5,-18,/,/
Cc1cccc(NC(=O)C2C3C=CC(O3)C2C(=O)O)c1C (configuration not stated),/,7,2,10*,-3,-3,0,4
COc1cc(C(C)=O)ccc1COc1ccc(C(=O)O)cc1OC,4,-6,-2,11*,4,-8,-1,-1
CCOc1ccc(-c2nc(S(=O)(=O)c3ccccc3)c(NC)o2)cc1,-42,-2,-1,1,-7,-8,/,/
Cn1c(COc2ccccc2)nc2ccccc21,2,10,-1,1,-4,-12,/,/
COc1ccc(O)c(/C=N/NC(=S)Nc2cccc(S(=O)(=O)N(C)C)c2)c1,/,-20,2,12*,-1,/,0,0
O=[N+]([O-])c1ccc(O)c(-c2nn[nH]n2)c1,6,27,-1,30*,3,0,18*,-5
CCCn1c(SCC(=O)NC2CCCC2)nnc1-c1ccccn1,1,0,-4,11*,1,-17,-3,-4
O=C1CN(c2nc(-c3cccnc3)nc3scc(-c4ccccc4)c23)CCN1,2,-4,-1,10*,-1,7,-1,1
COc1cccc(O)c1CN1CCC(C(=O)Nc2ccc(Oc3cccnc3)cc2)CC1,2,0,-2,-3,3,16,/,/
S=C(NC1CCCCC1)N1CCOCCOCCN(C(=S)NC2CCCCC2)CCOCC1,1,-2,1,9.8*,-3,28,0,1
CCCCCCN1C(=O)C(O)=C(C(C)=O)C1c1ccc(Cl)cc1 (configuration not stated),2,1,5,3,-6,5,/,/
O=C1c2ccccc2C(=O)C1(O)O,/,/,/,16*,11,68*,5,14
CCc1c(C(=O)NCCc2ccc(OC)c(OC)c2)[nH]c(C)c1C(C)=O,2,1,-1,13*,1,-2,-6,-4
COc1cccc(C=Nn2c(C)nc3ccccc32)c1OC,1,/,/,/,/,/,/,/
Nc1nnnn1N=Cc1cccc(O)c1,1,/,/,/,/,/,/,/
Nc1ccc(O)cc1,/,98*,96*,11*,52*,/,5,-2
CCN1CCN(S(=O)(=O)c2ccc(C(=O)Nc3sc4c(c3C(N)=O)CCN(CC)C4)cc2)CC1,7,-11,2,4,2,-13,/,/
CCc1ccc(CN(C)C(=O)CCc2nc3ccccc3n(-c3ccc(OC)cc3)c2=O)cc1,2,-12,1,10*,-14,31,2,2
COc1cccc2c1nc(C)c1cc(C)oc12,-8,-2,-4,0,-5,5,/,/
SMILES,UCH37 inh,GSTO1 inh,Fh CTSL1 inh,PP5 inh,PAD4 FP inh,Apaf-1 inh,PP5 inh confirm,PP1 inh counter
Cc1ccc(C(=S)NCS(=O)(=O)c2ccc(C)cc2)cc1,3,30,15,1,3,-10,/,/
CC(=O)C(=NNc1ccc(Cl)cc1)Sc1nnc(-c2ccccc2)n1-c1ccccc1,-18,/,/,/,/,/,/,/
COC(=O)C1(CCSC)NC(c2ccccc2F)C2C(=O)N(c3ccc4c(c3)OCCO4)C(=O)C21 (configuration not stated),4,-2,1,2,-2,-1,/,/
Cc1ccc2c(Cl)c(C(=O)NCc3cccnc3)sc2c1,1,-2,4,11*,3,3,-4,-1
COc1ccccc1NC(=O)Nc1nc(CC(=O)Nc2ccc(F)c(F)c2)cs1,5,-8,-8,9.9*,-6,18,3,2
CCc1ccc(N2CSC3=C(C#N)C(c4cccs4)CC(=O)N3C2)cc1 (configuration not stated),9,7,3,0,-3,20,/,/
O=C(Nc1ccn(Cc2c(F)c(F)cc(F)c2F)n1)c1ccc(COc2ccc(Cl)cc2Cl)o1,5,-7,2,9.8*,0,-2,1,2
Cc1ccc(NC(=O)c2ccccc2OCC(=O)c2ccc(F)cc2)cc1,1,5,1,0,-1,5,/,/
O=C(O)COc1cnc2ccccc2n1,-38,-4,-3,2,-4,-1,/,/
CC(=O)N(CN1C(=O)c2ccc([N+](=O)[O-])cc2C1=O)c1cccc(C(=O)O)c1,-1,4,0,23*,-4,-9,-2,-4
CC(=NNC(=O)C1CC1)c1ccc(OC(F)F)cc1,-1,/,/,/,/,/,/,/
CC(C)(CO)NC12CC3CC(CC(C3)C1)C2,0,-3,-4,11*,-2,-6,-2,-4
Cc1ccc(S(=O)(=O)N(CC(=O)N2CCCCCC2)c2ccccc2)cc1,1,-3,0,1,-2,-7,/,/
NC(=O)c1cccn1-c1ncc(C(F)(F)F)cc1Cl,2,1,-1,-3,-3,2,/,/
O=C(Nc1c(C(=O)NCc2ccco2)cnn1-c1ccccc1)c1cccc(F)c1,-1,1,-1,11*,-3,10,-7,-5
CCCCC1=NN(C(=O)c2cocc2C)C(O)(C(F)(F)F)C1 (configuration not stated),5,5,-1,13*,3,-8,-3,-4
CCc1cccc(C)c1NC(=O)C1C2CCC(O2)C1C(=O)O (configuration not stated),-4,-2,1,12*,1,4,7,6
O=C(C1CCC(CNS(=O)(=O)c2ccccc2)CC1)N1CCCCC1 (configuration not stated),0,4,-1,9.9*,-1,6,-4,-5

# Screening data (PubChem)
